Screening results from PubChem.
OXTR potentiator: human OXTR potentiators, primary screen, fluorescence, CHO-OTR cells, Fluo-8 calcium; Oxytocin receptor (Homo sapiens), P30559; activation, % at 3 µM; 0.061% of 320,000 active; Fluo-8 calcium fluorescence, potentiator mode; 0% = oxytocin EC15, 100% = EC100; AID 2445, 2010;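 active = activation above that plate's cutoff, the mean activation of tested compounds plus 3 SD, cut at about 6.6% in these data, passing the limit was not always enough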;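 note: 100% uses oxytocin at 75 nM as the full agonist control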
Target sequence (P30559 whole entry, looked up): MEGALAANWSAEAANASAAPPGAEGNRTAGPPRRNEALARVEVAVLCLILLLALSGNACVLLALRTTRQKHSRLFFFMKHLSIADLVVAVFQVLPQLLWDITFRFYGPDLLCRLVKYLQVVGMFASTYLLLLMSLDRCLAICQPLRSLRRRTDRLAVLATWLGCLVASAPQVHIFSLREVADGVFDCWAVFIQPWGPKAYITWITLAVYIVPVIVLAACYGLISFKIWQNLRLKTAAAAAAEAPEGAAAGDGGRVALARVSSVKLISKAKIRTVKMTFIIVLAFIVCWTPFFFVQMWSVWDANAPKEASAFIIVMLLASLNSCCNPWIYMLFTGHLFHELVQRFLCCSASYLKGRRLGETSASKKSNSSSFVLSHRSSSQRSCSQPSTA
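assay system = CHO-OTR cells, human receptor | schedule = compound 6 min at room temperature before oxytocin, 100 s read | detection = Fluo-8 intracellular calcium fluorescence, ex 470-495, em 515-575 nm | evaluation = normalized max/min fluorescence ratio, % activation | control set = EC15 oxytocin alone as 0%, 75 nM oxytocin (EC100) as 100%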
V1aR counter: agonists of human V1a receptor, primary screen, counter-screen for OXTR agonist project, fluorescence, CHO-V1R cells | Vasopressin V1a receptor (Homo sapiens), P37288 | Fluo-8 calcium fluorescence, agonist mode; 0% DMSO, 100% 3 nM vasopressin | activation, % at 3 µM | 0.25% of 320,000 active;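 active = activation above the mean activation of all tested compounds plus 3 SD, per screening run, cut at about 20% in these data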;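 note: signal is peak over basal fluorescence ratio across a 100 second FLIPR read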
TAAR1 antag: human TAAR1 antagonists, primary screen, Fluo-8 calcium fluorescence, CHO RD-HGA16 cells | antagonist | inhibition, % at 3 µM | 1.5% of 360,000 active;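 active = inhibition above a per-plate cutoff, the mean inhibition of test compounds on that plate plus 3 SD, cut at about 49% in these data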;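 note: 0% = DMSO plus EC80 beta-PEA response and 100% = DMSO alone without agonist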
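test system = CHO RD-HGA16 cells bearing hTAAR1 | replication = singlicate | controls = DMSO-only wells and EC80 β-PEA-stimulated wells | reagent = EC80 β-phenethylamine stimulus | read-out basis = percent inhibition of PEA-evoked calcium signal, max/basal emission ratio | schedule = seeding 17-24 h prior, 75-min 37 °C, 30-min RT dye loading | signal = kinetic Fluo-8 calcium fluorescence measurement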
TAAR1 ag: human TAAR1 agonists, primary screen, Fluo-8 calcium fluorescence, CHO RD-HGA16 cells. Trace amine-associated receptor 1 (Homo sapiens), Q96RJ0. activation, % at 3 µM. vehicle wells 0%, saturating PEA agonist 100%. AID 624467, 2012. 0.99% of 360,000 active;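 active = activation above the mean activation of all test compounds in the run plus 3 SD, cut at about 38% in these data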
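Test system: RD-HGA16 (CHO) cells co-expressing Gα16 and hTAAR1 | Doses: Single dose, 3 µM | Schedule: 17-24 h seeding, 75 min 37 °C dye, 30 min RT | Evaluation: % activation from peak over basal fluorescence ratio, DMSO-to-PEA scaled | Technique: Kinetic Fluo-8 calcium fluorescence | Benchmarks: Low control DMSO, high control PEA (EC100)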
OXTR agonist: human OXTR agonists, primary screen, fluorescence, CHO-OTR cells, Fluo-8 calcium; activation, % at 3 µM; 0.32% of 320,000 active; Oxytocin receptor (Homo sapiens), P30559; Fluo-8 calcium fluorescence; normalized: DMSO 0%, oxytocin 100%; AID 2435, 2010;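 active = activation above the mean of all tested compounds plus 3 SD, cutoff set per screening run, cut at about 20% in these data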;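 note: peak over basal fluorescence ratio from a 100 s FLIPR kinetic read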
nonsel antag count: nonselective antagonists in TAAR1 counter-screen cells, counter-screen for hTAAR1 antagonist project, cell-based, fluorescence, calcium. shares compounds with TAAR1 antag. counterscreen cell line, antagonist mode. inhibition, % at 3 µM. 77% of 2,400 active. AID 651780, 2012; in the data active = inhibition above about 22%;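 note: CHO-Ga16 host cells stimulated with ATP at an EC80 level; 0% = agonist EC80 plus vehicle and 100% = vehicle without agonist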
TAAR1 antag conf: human TAAR1 antagonists, retest of hits, confirmation, cell-based, fluorescence. shares compounds with TAAR1 antag. TAAR1-expressing cells, fluorescence antagonist read-out. inhibition, % at 3 µM. 40% of 2,400 active; in the data active = inhibition above about 49%;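 note: CHO-Ga16 host cells challenged with agonist PEA near its EC80; 0% = agonist at EC80 plus vehicle and 100% = vehicle with no agonist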
Ga16 ag counter: calcium activation in Ga16-expressing cells, counter-screen for TAAR1 antagonist project, cell-based, fluorescence. shares compounds with TAAR1 antag. agonist counterscreen. activation, % at 3 µM. 18% of 2,400 active; in the data active = activation above about 12%;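 note: 0% = vehicle wells and 100% = saturating stimulus response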
TAAR1 ag count: TAAR1 activation by candidate antagonists – cell-based, fluorescence, counter-screen for TAAR1 antagonist project; 2% of 2,400 active; activation, % at 3 µM; hTAAR1 cell line, agonist mode; shares compounds with TAAR1 antag; in the data active = activation above about 37%;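 note: CHO cells stably expressing TAAR1 with calcium dye readout; 0% = DMSO vehicle and 100% = full agonist response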
* marks the source's active call; other numbers are inactive results; . = no result shown; ! = a repeat was not active. Hits are enriched below; roughly 2.3% of the tested compounds scored in any of these assays.

SMILES | OXTR potentiator | V1aR counter | TAAR1 antag | TAAR1 ag | OXTR agonist | nonsel antag count | TAAR1 antag conf | Ga16 ag counter | TAAR1 ag count
CCCOc1ccc(C(=O)OCC(=O)NCCc2ccc(OCC)c(OCC)c2)cc1OC | 2 | 0 | -34 | 0 | -2 | . | . | . | .
CN(C(=O)c1cccc(NC(=O)Cc2ccc(NC(=O)C3CCCN(C(=O)C4CCC4)C3)cc2)c1)C1CC1 (centres undefined) | . | . | 8 | 0 | . | . | . | . | .
CN(c1ccccc1)S(=O)(=O)c1cccc(NC(=O)c2nn(C)c(=O)c3ccccc23)c1 | -11 | 1 | 59* | 10 | 1 | 25* | 41 | 6 | 6
CCOC(=O)C1=C(C)NC(C)=C(C(=O)OCC)C1C(=O)OCC(=O)NC(C)C | -5 | 0 | 60* | 16 | -1 | 23* | 45 | 8 | 9
O=C(/C(Cl)=C/Nc1ccc(Br)cn1)C(F)(F)F | -6 | 0 | 11 | 7 | 0 | . | . | . | .
CCO[C@@H]1OC(C(=O)N2CCN(Cc3ccccc3)CC2)=C[C@H](c2csc3ccccc23)[C@H]1CCCO | -21 | 6 | 52* | 9 | 1 | 23* | 25 | 5 | 1
COC(=O)C1=CN(c2ccc(F)cc2)C(N)=C(C#N)C1c1cccc(OC)c1OC (centres undefined) | . | . | 6 | 2 | . | . | . | . | .
CS(=O)(=O)N1CCN(C(=S)NCc2ccc(Cl)cc2)CC1 | -18 | 3 | 11 | 7 | 3 | . | . | . | .
NC(=O)c1nsc(C(=O)N(c2ccccc2)C(C(=O)NC2CCCCC2)c2ccc(O)cc2)c1N (centres undefined) | -28 | 1 | 64* | 6 | -1 | 25* | 40 | 6 | 8
CCN(CC)C(=O)c1cccc(-c2csc(C(C)(O)c3cccc(F)c3)n2)c1 (centres undefined) | . | . | 80* | 11 | . | 43* | 57* | 12* | 11
CCCCNc1c(-c2ccc(-c3cccc(Cl)c3)cc2)nc2ccccn12 | -12 | 0 | 65*! | 6 | -1 | 31* | 27 | 19* | 14
O=C(COC(=O)c1ccccc1SCC(=O)N1CCCC1)Nc1ccccc1 | -17 | 5 | 18 | 5 | 3 | . | . | . | .
O=C(Cc1cccs1)Nc1cccc(-c2nc3cc4ccccc4cc3[nH]2)c1 | -5 | 0 | 74* | 8 | -1 | 34* | 44 | 6 | 0
CC(C)(C)N1C(=O)c2ccc(C(=O)Nc3ccc(O)cc3)cc2C1=O | -7 | 1 | 63* | 12 | 0 | 24* | 26 | 7 | 6
COc1cccc(/C=N/NC(=O)c2[nH]c(C)c(C(=O)N/N=C/c3cccc(OC)c3)c2C)c1 | -6 | 0 | 24 | 3 | 1 | . | . | . | .
Cc1ccccc1OCC(=O)Nc1ccccc1C(=O)NC1CC1 | -9 | 0 | 57* | 10 | -2 | 24* | 40 | 6 | 2
O=C(Cc1cccs1)Nc1nnc(Cc2ccccc2)s1 | -5 | 0 | 11 | 19 | -1 | . | . | . | .
CCOC(=O)c1c(C)[nH]c(C)c1C(=O)COC(=O)/C=C/c1ccc(OC(F)F)cc1 | -10 | 3 | 52* | 6 | 3 | 34* | 40 | 7 | 2
